The values below come from ChEMBL document CHEMBL2380295, “Structure-activity studies on the side chain of a simplified analog of aplysiatoxin (aplog-1) with anti-proliferative activity” (Bioorg Med Chem, 2013).

For one data set, the system named is MKN-45. Kind of data set: Growth inhibition of human MKN45 cells after 48 hrs by sulforhodamine B assay. Format: functional. Conditions: MKN-45, 48 h. Summed up:
(§1)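 Yamori 39-line human cancer panel, NCI method with modifications. Cells plated in RPMI 1640 plus 5% FBS, attached overnight, then exposed 48 h to compound at 10^-8, 10^-7, 10^-6, 10^-5 and 10^-4 M. Sulforhodamine B staining read at 525 nm; % growth = 100[(T−T0)/(C−T0)] from duplicate-point averages, with T0 the time-zero absorbance. GI50 is the concentration giving 50.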
On the technique in general: In SRB staining, fixed cells bind dye roughly in proportion to their protein.
The GI50 is the concentration that inhibits growth by half. Lower therefore signals greater sensitivity of the cells. `COc1cccc(CCCC[C@@H]2C[C@@H]3C[C@@]4(O[C@H](CCC4(C)C)CC(=O)O[C@@H](CO)CC(=O)O3)O2)c1` gave a concentration for 50% growth inhibition (GI50) of 9.55 µM.

The next data set has as its system MKN-74. Kind of data set: Growth inhibition of human MKN74 cells after 48 hrs by sulforhodamine B assay. Format: functional. The note with it: MKN-74, 48 h. Summed up:
as §1
Molecule `COc1cccc(CCCC[C@@H]2C[C@@H]3C[C@@]4(O[C@H](CCC4(C)C)CC(=O)O[C@@H](CO)CC(=O)O3)O2)c1` showed a GI50 of 15.8 µM.

Another data set concerns HCT-116. The experiment in a line: Growth inhibition of human HCT116 cells after 48 hrs by sulforhodamine B assay. It counts as functional. Conditions: HCT-116, 48 h. In a few lines: as §1
Molecule `COc1cccc(CCCC[C@@H]2C[C@@H]3C[C@@]4(O[C@H](CCC4(C)C)CC(=O)O[C@@H](CO)CC(=O)O3)O2)c1` showed a GI50 of 13.5 µM.

Test system in the next data set: not listed separately
The experiment in a line: Growth inhibition of human HCC2998 cells after 48 hrs by sulforhodamine B assay. The note with it: HCC 2998, 48 h. It counts as functional. Summed up: as §1
The molecule `COc1cccc(CCCC[C@@H]2C[C@@H]3C[C@@]4(O[C@H](CCC4(C)C)CC(=O)O[C@@H](CO)CC(=O)O3)O2)c1` had a GI50 of 7.94 µM.

The test system of a further data set is KM12. The experiment in a line: Growth inhibition of human KM12 cells after 48 hrs by sulforhodamine B assay. It counts as functional. Conditions: KM12, 48 h. In a few lines: as §1
The molecule `COc1cccc(CCCC[C@@H]2C[C@@H]3C[C@@]4(O[C@H](CCC4(C)C)CC(=O)O[C@@H](CO)CC(=O)O3)O2)c1` gave a GI50 of 13.8 µM.

The test system of another data set is SF-295. Kind of data set: Growth inhibition of human SF295 cells after 48 hrs by sulforhodamine B assay. Conditions: SF-295, 48 h. Format: functional. In a few lines:
as §1
In the case of `COc1cccc(CCCC[C@@H]2C[C@@H]3C[C@@]4(O[C@H](CCC4(C)C)CC(=O)O[C@@H](CO)CC(=O)O3)O2)c1`, the GI50 is 10.2 µM.

The next data set relates to SNB-75. The experiment in a line: Growth inhibition of human SNB75 cells after 48 hrs by sulforhodamine B assay. Format: functional. The note with it: SNB-75, 48 h. In a few lines:
as §1
For the molecule `COc1cccc(CCCC[C@@H]2C[C@@H]3C[C@@]4(O[C@H](CCC4(C)C)CC(=O)O[C@@H](CO)CC(=O)O3)O2)c1`, growth was halved (GI50) at 14.5 µM.

The test system of the next data set is NCI-H522. Kind of data set: Growth inhibition of human NCI-H522 cells after 48 hrs by sulforhodamine B assay. It counts as functional. Conditions: NCI-H522, 48 h. Summed up:
as §1
The molecule `COc1cccc(CCCC[C@@H]2C[C@@H]3C[C@@]4(O[C@H](CCC4(C)C)CC(=O)O[C@@H](CO)CC(=O)O3)O2)c1` gave a GI50 of 11.5 µM.

For another data set, the system named is OVCAR-8. The experiment in a line: Growth inhibition of human OVCAR8 cells after 48 hrs by sulforhodamine B assay. It counts as functional. The note with it: OVCAR-8, 48 h. In a few lines: as §1
The molecule `COc1cccc(CCCC[C@@H]2C[C@@H]3C[C@@]4(O[C@H](CCC4(C)C)CC(=O)O[C@@H](CO)CC(=O)O3)O2)c1` showed a GI50 of 17 µM.

The next data set concerns OVCAR-5. The experiment in a line: Growth inhibition of human OVCAR5 cells after 48 hrs by sulforhodamine B assay. It counts as functional. The note with it: OVCAR-5, 48 h. Summed up: as §1
`COc1cccc(CCCC[C@@H]2C[C@@H]3C[C@@]4(O[C@H](CCC4(C)C)CC(=O)O[C@@H](CO)CC(=O)O3)O2)c1` had a GI50 of 13.5 µM.

The subject of the next data set is SF-268. Kind of data set: Growth inhibition of human SF268 cells after 48 hrs by sulforhodamine B assay. Format: functional. The note with it: SF-268, 48 h. In a few lines: as §1
Regarding `COc1cccc(CCCC[C@@H]2C[C@@H]3C[C@@]4(O[C@H](CCC4(C)C)CC(=O)O[C@@H](CO)CC(=O)O3)O2)c1`, the 50% growth inhibitory concentration (GI50) was 14.1 µM.

A further data set relates to MKN-28. The experiment in a line: Growth inhibition of human MKN28 cells after 48 hrs by sulforhodamine B assay. It counts as functional. Conditions: MKN-28, 48 h. In a few lines:
as §1
For the molecule `COc1cccc(CCCC[C@@H]2C[C@@H]3C[C@@]4(O[C@H](CCC4(C)C)CC(=O)O[C@@H](CO)CC(=O)O3)O2)c1`, growth was halved (GI50) at 15.1 µM. That is a double-digit micromolar value.

The next data set relates to DMS-273. The experiment in a line: Growth inhibition of human DMS273 cells after 48 hrs by sulforhodamine B assay. It counts as functional. The note with it: DMS-273, 48 h. In a few lines:
as §1
In turn, `COc1cccc(CCCC[C@@H]2C[C@@H]3C[C@@]4(O[C@H](CCC4(C)C)CC(=O)O[C@@H](CO)CC(=O)O3)O2)c1` had a 50% growth inhibitory concentration (GI50) of 11 µM.

The subject of a further data set is SF-539. Kind of data set: Growth inhibition of human SF539 cells after 48 hrs by sulforhodamine B assay. It counts as functional. The note with it: SF-539, 48 h. In a few lines:
as §1
`COc1cccc(CCCC[C@@H]2C[C@@H]3C[C@@]4(O[C@H](CCC4(C)C)CC(=O)O[C@@H](CO)CC(=O)O3)O2)c1` showed a GI50 of 10 µM.

For a further data set, the system named is Human gammaherpesvirus 4. The experiment in a line: Induction of EBV-early antigen expressed in human Raji cells at 10^-6 M after 48 hrs by immunofluorescence assay relative to control. Conditions: human gammaherpesvirus 4, raji, 1 µM. It counts as organism-based. Summed up: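 Raji B-lymphoblastoid cells (5 × 10^5/mL) in RPMI 1640 with 10% FBS, with 4 mM sodium n-butyrate as synergist and test compound at 10^-7 or 10^-6 M (final DMSO 0.4%). Incubated 48 h at 37 °C under 5% CO2. Smears were stained by indirect immunofluorescence using NPC patient serum and FITC anti-human IgG. At least 500 cells counted; % EA-positive recorded; n = 3, SEM.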
As for `COc1cccc(CCCC[C@@H]2C[C@@H]3C[C@@]4(O[C@H](CCC4(C)C)CC(=O)O[C@@H](CO)CC(=O)O3)O2)c1`, the Activity was found to be 5.2%.

The next data set relates to SK-OV-3. The experiment in a line: Growth inhibition of human SKOV3 cells after 48 hrs by sulforhodamine B assay. It counts as functional. The note with it: SK-OV-3, 48 h. In a few lines: as §1
In turn, `COc1cccc(CCCC[C@@H]2C[C@@H]3C[C@@]4(O[C@H](CCC4(C)C)CC(=O)O[C@@H](CO)CC(=O)O3)O2)c1` had a GI50 of 16.2 µM.

Test system in the next data set: not listed separately
Kind of data set: Growth inhibition of human HBC5 cells after 48 hrs by sulforhodamine B assay. Conditions: HBC5, 48 h. It counts as functional. In a few lines: as §1
In turn, `COc1cccc(CCCC[C@@H]2C[C@@H]3C[C@@]4(O[C@H](CCC4(C)C)CC(=O)O[C@@H](CO)CC(=O)O3)O2)c1` showed a concentration for 50% growth inhibition (GI50) of 18.6 µM.

A further data set deals with NCI-H226. Kind of data set: Growth inhibition of human NCI-H226 cells after 48 hrs by sulforhodamine B assay. It counts as functional. Conditions: NCI-H226, 48 h. In a few lines: as §1
Consider `COc1cccc(CCCC[C@@H]2C[C@@H]3C[C@@]4(O[C@H](CCC4(C)C)CC(=O)O[C@@H](CO)CC(=O)O3)O2)c1`, for which growth was halved (GI50) at 11.7 µM.

The next data set has as its system MDA-MB-231. The experiment in a line: Growth inhibition of human MDA-MB-231 cells after 48 hrs by sulforhodamine B assay. It counts as functional. Conditions: MDA-MB-231, 48 h. Summed up:
as §1
Consider `COc1cccc(CCCC[C@@H]2C[C@@H]3C[C@@]4(O[C@H](CCC4(C)C)CC(=O)O[C@@H](CO)CC(=O)O3)O2)c1`, for which the 50% growth inhibitory concentration (GI50) was 6.61 µM.

The test system of the next data set is ACHN. The experiment in a line: Growth inhibition of human ACHN cells after 48 hrs by sulforhodamine B assay.
Details: not given
It counts as functional. In a few lines: as §1
`COc1cccc(CCCC[C@@H]2C[C@@H]3C[C@@]4(O[C@H](CCC4(C)C)CC(=O)O[C@@H](CO)CC(=O)O3)O2)c1` had a 50% growth inhibitory concentration (GI50) of 11.5 µM. This counts as double-digit micromolar.

Another data set has as its system MKN-7. Kind of data set: Growth inhibition of human MKN7 cells after 48 hrs by sulforhodamine B assay. It counts as functional. Conditions: MKN-7, 48 h. In a few lines:
as §1
Take `COc1cccc(CCCC[C@@H]2C[C@@H]3C[C@@]4(O[C@H](CCC4(C)C)CC(=O)O[C@@H](CO)CC(=O)O3)O2)c1`: the 50% growth inhibitory concentration (GI50) was 19.1 µM.

Test system in the next data set: not listed separately
Kind of data set: Octanol-water partition coefficient, log P of the compound by HPLC analysis. Format: physicochemical.
Details: not given
In a few lines: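 log P was estimated from HPLC retention, with column dead time measured using unretained formamide.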
What is called logP is a log measure of how a compound divides between an organic and an aqueous phase. A high value points to a more lipophilic compound. Regarding `COc1cccc(CCCC[C@@H]2C[C@@H]3C[C@@]4(O[C@H](CCC4(C)C)CC(=O)O[C@@H](CO)CC(=O)O3)O2)c1`, the logP was 4.4.

Test system in the next data set: not listed separately
The experiment in a line: Cytotoxicity against human Raji cells assessed as cell viability at 10^-7 M. It counts as cell-based. The note with it: read-out: Activity.
As for `COc1cccc(CCCC[C@@H]2C[C@@H]3C[C@@]4(O[C@H](CCC4(C)C)CC(=O)O[C@@H](CO)CC(=O)O3)O2)c1`, the viability at 0.1 µM is 60%.
